Shown are actives, neighbours in structure and some others; about 3.6% of the full set was active somewhere.
SKKanGAS inh: blocks kanamycin growth of S. pyogenes SKKanGAS strain. hit rate 1.3% among 300,000. AID 1662. inhibition, % at 7.5 µM. BacTiter-Glo, 6 h;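 active = mean replicate score, as percent of positive control median, at least 50; inconclusive = mean below 50 but one replicate at or above 50; inactive = mean and every replicate below 50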;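 also: strain carries kanamycin resistance gene driven by streptokinase promoter and grows in 40 µg/ml kanamycin; loss of luminescence reflects streptokinase promoter inhibition or plain growth inhibition; 0% = median of DMSO wells and 100% = positive control at its reference dose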
T cruzi repl: blocks replication of Trypanosoma cruzi; T. cruzi beta-gal in NIH3T3, luminescence, 90 h; AID 1885; hit rate 1.4% among 300,000; inhibition, % (concentration not given with the values);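 active = mean inhibition across valid replicates above about 55%, limit read from the data; inconclusive = mean below that limit but half or more replicates reach it; inactive = mean below it, under half of replicates reach it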;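 also: signal also drops with host cell toxicity which is not excluded here; 0% = plate median of DMSO wells and 100% = zero luminescence signal; higher percent means less beta-gal luminescence so fewer parasites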
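Test system: β-gal T. cruzi (Tulahuen C4) inside NIH/3T3 cells / Quantity: 5,000 cells/well / Measured by: luminescence from GalScreen with 0.05% NP40, read after 60 min / Medium: DMEM plus 2% FBS / Measure: parasite load inhibition, % / Reagent: Tulahuen C4 trypomastigotes, 5000/well / Schedule: co-culture of at least 90 h after 3 h attachment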
HIF act: HIF pathway transcriptional activation; U2OS HRE-luciferase reporter, luminescence; normalized: DMSO 0%, desferrioxamine 100%; activation, % at 7.5 µM (by protocol); AID 1910; hit rate 0.32% among 300,000;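 active = mean activation of at least 10% of the iron chelator positive control signal, with at least half of replicates also reaching 10%; inconclusive = mean and replicate majority disagree about reaching 10%; inactive = mean and most replicates under 10%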
CSC inhib: blocks cancer stem cells; cancer stem cell-like cells viability, luminescence; inhibition, % at 7.5 µM; hit rate 1.1% among 300,000; AID 2717; in the data active = inhibition above about 75%; inconclusive = no clear call, values can overlap the other calls; tested in HMLE shEcad cells
PfHsp90 yeast 2: growth inhibition of yeast expressing Plasmodium Hsp90; S. cerevisiae expressing PfHsp90, BacTiter-Glo ATP, 48 h; yeast lacking PDR1 and PDR3 efflux regulators; inhibition, % at 9.4 µM; hit rate 0.32% among 310,000; AID 504621;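 active = every replicate shows inhibition above about 80%, whatever the replicate mean, limit read from the data; inconclusive = mean inhibition reaches the set limit but some replicate falls short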;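 also: 0% = DMSO neutral controls and 100% = 20 µM radicicol positive controls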
Beta apoptosis: blocks beta cell apoptosis; INS-1E cytokine-induced death, ATP luminescence, 48 h; percent of positive-control rescue, neutral wells zero; protection from apoptosis, % (concentration not given with the values); hit rate 0.8% among 300,000; AID 435005;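 active = Every replicate reaches about 75%, or at least half do and their mean reaches it too, limit read from the data; inconclusive = At least half of replicates reach the limit but their mean does not; inactive = Under half of replicates reach the limit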;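 also: 0% = cytokine-treated negative control wells and 100% = positive control rescue; higher means more ATP so stronger rescue from cytokine killing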
The depositor's hits bear a star; ? = inconclusive; . = no result given; ! = not confirmed by another sample.

SMILES	SKKanGAS inh	T cruzi repl	HIF act	CSC inhib	PfHsp90 yeast 2	Beta apoptosis
Cc1cc(C)c2nc(C)cc(N/N=C/c3ccc(O)cc3)c2c1	5	64*	-1	103*	-1	.
CNS(=O)(=O)c1cnccc1N1CCN(c2cccc(Cl)c2)CC1	-2	15	0	-9	4	-11
O=C(Nc1ccc2ccccc2c1)c1cn(-c2ccccc2)nc1-c1cccs1	15	60*	1	40	.	16
Cc1onc(-c2ccccc2)c1C(=O)NNC(=S)NC(=O)c1ccc2c(c1)OCO2	98*	-7	0	24	-3	12
CCOC(=O)c1c(NC(=O)C2=C(C)NC(=S)NC2c2ccccc2C(F)(F)F)sc(C)c1C (centres undefined)	20	62*	0	24	-54	4
C=CCn1c(SCN2C(=O)c3ccccc3C2=O)nc2ccc(Cl)cc2c1=O	-2	-25	-1	3	-10	98*
CC(C)Cc1ccc(/C=C/C(=O)NC2CC2)cc1	-2	6	2	11	-7	-5
COc1ccc(N2CCN(c3ncnc4c3[nH]c3ccccc34)CC2)cc1	5	7	0	9	16	102*
CCC(=O)N1CCc2cc(S(=O)(=O)CCC(=O)NCc3ccccc3OC)ccc21	4	-5	0	-5	0	-1
O=C(N=Nc1c(O)[nH]c2ccc([N+](=O)[O-])cc12)c1cc(-c2ccccc2Cl)nc2ccccc12	.	-26	0	9	-4	29
CCOc1ccc(-n2c(C)cc(/C=N/NC(=O)C(N)=O)c2C)cc1	1	7	0	6	.	-6
CC(C)[C@H](NC(=O)C1CC(=O)N(c2ccc3c(c2)OCCO3)C1)C(=O)NC1CCCC1 (some centres undefined)	-5	-7	0	-2	13	-2
Cc1ccccc1C(=O)Nc1nnc(-c2ccc(F)cc2)o1	61*	18	0	24	-39	9
COC/C=C/C1=CC2=CC(=O)C(C)(OC(=O)c3cnc4ccccc4n3)C(=O)C2=CN1CCc1c[nH]c2ccccc12 (centres undefined)	5	-5	1	2	.	5
O=C1C2=C(NC(=S)NC2c2ccc(Cl)cc2)NC(c2ccc(Cl)cc2)N1c1ccc(Cl)cc1 (centres undefined)	105*	57*	0	101*	-39	-12
O=C(CCCc1ccccc1)Nc1ccccn1	2	5	15*	8	4	.
Cc1ccc(-c2c[n+]3c(n2-c2ccccc2)SCC3)cc1	7	66*	0	6	16	106*
O=C(CN1CCC(C(=O)c2ccc(Cl)cc2)CC1)Nc1ccc2c(c1)OCCO2	-3	27	74*	-9	10	0
CCN(c1ccccc1)S(=O)(=O)c1cc(C(=O)NCC(c2ccc(OC)cc2)N(C)C)ccc1C (centres undefined)	.	.	.	.	0	.
O=C1Cc2c([nH]c3ccc([N+](=O)[O-])cc23)-c2ccccc2N1	.	.	.	.	22	.
CCS(=O)(=O)N1Cc2ccccc2CC1C(=O)Nc1nnc(SCc2ccc(C#N)cc2)s1 (centres undefined)	60*	6	0	30	-4	0
C/C(=C\C(=O)OCCCCCCCCC(=O)O)C[C@@H]1OC[C@H](C[C@@H]2O[C@H]2[C@@H](C)[C@H](C)O)[C@@H](O)[C@H]1O	103*	-3	4	-10	-5	10
Cc1cc(C(=O)NCC(=O)OC(C(=O)Nc2cc(C(F)(F)F)ccc2Cl)c2ccccc2)ccc1[N+](=O)[O-] (centres undefined)	53*	5	1	3	2	-3
CCC(C(=O)OCC(=O)Nc1ccc(F)cc1)c1ccccc1 (centres undefined)	.	.	.	0	3	-3
CC(C)[C@@H]1CC[C@@H](C)c2c(-c3ccccc3)n[nH]c21	88*	42	0	101*	6	-1
SMILES	SKKanGAS inh	T cruzi repl	HIF act	CSC inhib	PfHsp90 yeast 2	Beta apoptosis
CC(=O)Nc1ccc(Br)c2ccccc12	2	-18	0	-1	-12	3
CCN(CC)CCN1C(=O)Cn2c(C)c(C)c3cccc1c32	-2	69*!	0	39	11	-1
O=C(N/N=C\c1ccc(F)cc1)c1ccc(Cn2cc(Br)c([N+](=O)[O-])n2)o1	3	61*	-18	68	-4	0
COc1ccc(-c2csc(NC(=O)c3ccc(S(=O)(=O)N4CCc5ccccc5C4)cc3)n2)cc1	5	-13	-6	.	7	4
CCS(=O)(=O)c1ccc(-c2cccc(NC(=O)COc3ccccc3)c2)nn1	3	-11	60*	-18	14	0
Cc1cc(C(=O)Nc2nc(-c3ccccn3)cs2)ccc1[N+](=O)[O-]	91*	80*	1	-4	36	3
CCOC(=O)c1sc(N/N=C/c2ccc(N(C)C)cc2)nc1C	0	18	1	-8	-4	-15
Cc1ccc(-c2csc3ncn(CC#N)c(=O)c23)cc1C	52*	-2	0	6	-8	-2
CCOc1ccc(OCCOCCN2CCc3ccccc3C2)cc1	-4	77*	0	31	1	-1
CC(C)(C)c1ccc(C(=O)NCCCN2CCN(CCCNC(=O)c3ccc(C(C)(C)C)cc3)CC2)cc1	8	26	-2	102*	3	.
CC(=O)OCCN1C(=O)c2cccc3cc([N+](=O)[O-])cc(c23)C1=O	-11	73*	-1	17	.	10
COc1cc(OC)c(N(C)S(=O)(=O)c2cccc(C(=O)OCC(=O)N(C)Cc3ccccc3)c2)cc1Cl	.	.	.	.	-12	.
COc1cccc(CNC(=O)C2=Cc3cccc(OC)c3OC2)c1	-6	-13	0	-3	18	-3
COc1ccc(N2C(=O)C3CCCN3C2c2ccc(C)o2)cc1 (centres undefined)	-3	-20	0	-35	.	-5
CN1/C(=C\C(=O)COC(=O)c2ccc(O)cc2)C(C)(C)c2ccccc21	2	33	0	15	-10	16
CCOc1cc(/C=N/NC(N)=S)cc(Br)c1OCc1ccccc1C	17	79*	-1	45	-45	12
CC1CCCC(NC(=O)NC(=O)COC(=O)c2ccc(O)cc2O)C1C (centres undefined)	.	.	.	.	-13	.
Cn1nc(C(=O)NNC(=O)c2cccc(Cl)c2)c2ccccc2c1=O	.	.	.	-11	8	1
CC1=C(C(=O)O)N2C(=O)C(NC(=O)c3nn(C)c(C)c3Cl)C2SC1 (centres undefined)	-15	-20	1	.	-2	0
CCOC(=O)CCC(=O)O[C@H]1[C@H](O[C@@H]2[C@@H](C)[C@H](O[C@H]3C[C@@](C)(OC)[C@@H](O)[C@H](C)O3)[C@@H](C)C(=O)O[C@H](CC)[C@@](C)(O)[C@H](O)[C@@H](C)C(=O)[C@H](C)C[C@@]2(C)O)O[C@H](C)C[C@@H]1N(C)C	105*	-5	0	0	-9	.
CC(=O)NC1=C(NC2CCS(=O)(=O)C2)C(=O)c2ccccc2C1=O (centres undefined)	8	-18	-2	-23	0	53
COc1ccc(/C=C/C(=O)c2ccc([N+](=O)[O-])o2)cc1OC	67*	45	1	78*	.	112*
Cc1ncc(CN2CCCC(C(=O)Nc3ccc(-c4cccc(F)c4)cc3)C2)s1 (centres undefined)	0	35	0	101*	12	-11
